How the values were obtained:
DU-145 [1] = assay: Cytotoxicity against human DU145 cells after 48 hrs by SRB assay; type: functional, cell-based; conditions: Homo sapiens, DU-145, 48 h; for CC50: read-out: LC50 (the source's name)
How it was run: (§1)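 Cells grown in RPMI 1640 with 10% FBS and penicillin/streptomycin at 37 °C and 5% CO₂, trypsinized, then seeded at 5 × 10³/well. After 18 h drug-free attachment, samples in DMSO/EtOH/PBS (0.5:0.5:99) were added for 48 h continuous exposure. Cells were fixed with cold TCA (1 h, 4 °C) and stained with SRB (10 min). Tris-solubilized stain read at 490 nm. Triplicate wells, mean ± SD; GI₅₀ derived.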

A549 = assay: Cytotoxicity against human A549 cells after 48 hrs by SRB assay; type: functional, cell-based; conditions: Homo sapiens, A549, 48 h; how it was run: as §1
HT-29 = assay: Cytotoxicity against human HT29 cells after 48 hrs by SRB assay; type: functional, cell-based; conditions: Homo sapiens, HT-29, 48 h; for CC50: read-out: LC50 (the source's name); how it was run: as §1
SK-MEL-28 [2] = assay: Cytotoxicity against human SK-MEL-28 cells
SK-MEL-28 [3] = assay: Cytotoxicity against human SK-MEL-28 cells after 48 hrs by SRB assay; type: functional, cell-based; conditions: Homo sapiens, SK-MEL-28, 48 h; for CC50: read-out: LC50 (the source's name); how it was run: as §1
DU-145 [4] = assay: Cytotoxicity against human DU145 cells
LNCaP = assay: Cytotoxicity against human LNcaP cells after 48 hrs by SRB assay; type: functional; conditions: for CC50: read-out: LC50 (the source's name); how it was run: as §1
[5] = Cytotoxicity against human IGROV cells after 48 hrs by SRB assay; type: functional; conditions: for GI50: read-out: GI50; for CC50: read-out: LC50 (the source's name); how it was run: as §1
[6] = Cytotoxicity against human IGROV-ET cells after 48 hrs by SRB assay; type: functional; conditions: for CC50: read-out: LC50 (the source's name); how it was run: as §1
SK-BR-3 = assay: Cytotoxicity against human SKBR3 cells after 48 hrs by SRB assay; type: functional; conditions: SK-BR-3, 48 h; for GI50: read-out: GI50; for CC50: read-out: LC50 (the source's name); how it was run: as §1
K562 = assay: Cytotoxicity against human K562 cells after 48 hrs by SRB assay; type: functional; conditions: K562, 48 h; for CC50: read-out: LC50 (the source's name); how it was run: as §1
PANC-1 = assay: Cytotoxicity against human PANC1 cells after 48 hrs by SRB assay; type: functional; conditions: PANC-1, 48 h; for CC50: read-out: LC50 (the source's name); how it was run: as §1
LoVo [7] = assay: Cytotoxicity against human LoVo cells after 48 hrs by SRB assay; type: functional; conditions: for CC50: read-out: LC50 (the source's name)
LoVo [8] = assay: Cytotoxicity against human doxorubicin resistant LoVo cells after 48 hrs by SRB assay; type: functional; conditions: for CC50: read-out: LC50 (the source's name); how it was run: as §1
HeLa = assay: Cytotoxicity against human HeLa cells after 48 hrs by SRB assay; type: functional; conditions: for CC50: read-out: LC50 (the source's name); how it was run: as §1
[9] = Cytotoxicity against human HeLa-APL cells after 48 hrs by SRB assay; type: functional; how it was run: as §1

## C/C=C1\NC(=O)[C@H](Cc2ccccc2)NC(=O)[C@@H](C(C)C)NC(=O)[C@@H]([C@H](C)CC)NC(=O)[C@H](NC(=O)[C@H](NC(=O)[C@@H](NC(=O)[C@@H](NC(=O)[C@H](NC(=O)CCCC(C)C)C(C)C)[C@@H](C)O)C(C)C)[C@H](C)CC)[C@H](C)OC(=O)[C@H](C(C)C)NC1=O
DU-145 [1]
  IC50: 4300 nM
A549
  IC50: 4300 nM
HT-29
  IC50: 4300 nM
SK-MEL-28 [2]
  IC50: 4300 nM

## C/C=C1\NC(=O)[C@H](Cc2ccccc2)NC(=O)[C@@H](C(C)C)NC(=O)[C@@H]([C@H](C)CC)NC(=O)[C@H](NC(=O)[C@H](NC(=O)[C@@H](NC(=O)[C@H](NC(=O)CCCC(C)C)C(C)C)[C@@H](C)O)[C@H](C)CC)[C@H](C)OC(=O)[C@H](C(C)C)NC1=O
DU-145 [1]
  IC50: 9360 nM
A549
  IC50: 9360 nM
HT-29
  IC50: 9360 nM
SK-MEL-28 [2]
  IC50: 9360 nM

## C/C=C1\NC(=O)[C@H](Cc2ccccc2)NC(=O)[C@@H](C(C)C)NC(=O)[C@@H]([C@H](C)CC)NC(=O)[C@H](NC(=O)[C@H](NC(=O)CCCC(C)C)[C@H](C)CC)[C@H](C)OC(=O)[C@H](C(C)C)NC1=O
SK-MEL-28 [3]
  IC50: 11500 nM
A549
  IC50: 11500 nM
HT-29
  IC50: 11500 nM
DU-145 [4]
  IC50: 11500 nM

## C/C=C1\NC(=O)[C@H](Cc2ccccc2)NC(=O)[C@@H](C(C)C)NC(=O)[C@@H]([C@H](C)CC)NC(=O)[C@H](NC(=O)[C@H](NC(=O)[C@H](CCCN)NC(=O)[C@H]2CCCN2C(=O)[C@H](NC(=O)[C@@H](NC(=O)[C@@H](NC(=O)[C@H](NC(=O)CCCN(C)C)C(C)C)[C@@H](C)O)C(C)C)C(C)C)[C@H](C)CC)[C@H](C)OC(=O)[C@H](C(C)C)NC1=O
DU-145 [1]
  IC50: 6770 nM
A549
  IC50: 6770 nM
HT-29
  IC50: 6770 nM
SK-MEL-28 [2]
  IC50: 6770 nM

## C/C=C1\NC(=O)[C@H](Cc2ccccc2)NC(=O)[C@@H](C(C)C)NC(=O)[C@@H]([C@H](C)CC)NC(=O)[C@H](NC(=O)[C@H](NC(=O)[C@H]2CCCN2C(=O)[C@H](NC(=O)[C@@H](NC(=O)[C@@H](NC(=O)[C@H](NC(=O)CCCC(C)C)C(C)C)[C@@H](C)O)C(C)C)C(C)C)[C@H](C)CC)[C@H](C)OC(=O)[C@H](C(C)C)NC1=O
DU-145 [1]
  IC50: 3670 nM
HT-29
  IC50: 3670 nM
SK-MEL-28 [2]
  IC50: 3670 nM

## CC[C@@H](C)[C@@H](NC(=O)[C@H](CCCN)NC(=O)[C@H]1CCCN1C(=O)[C@H](NC(=O)[C@@H](NC(=O)[C@@H](NC(=O)[C@H](NC(=O)CCCC(C)C)C(C)C)[C@@H](C)O)C(C)C)C(C)C)C(=O)N[C@H]1C(=O)N[C@H]([C@H](C)CC)C(=O)N[C@H](C(C)C)C(=O)N[C@@H](Cc2ccccc2)C(=O)N[C@H]([C@@H](C)O)C(=O)N[C@@H](C(C)C)C(=O)O[C@H]1C
SK-MEL-28 [3]
  IC50: 11700 nM
A549
  IC50: 11500 nM
HT-29
  IC50: 8520 nM
DU-145 [4]
  IC50: 18400 nM

## C/C=C1\NC(=O)[C@H](Cc2ccccc2)NC(=O)[C@@H](C(C)C)NC(=O)[C@@H]([C@H](C)CC)NC(=O)[C@H](NC(=O)[C@H](NC(=O)[C@H](CCCN)NC(=O)[C@H]2CCCN2C(=O)[C@@H](NC(=O)[C@H](NC(=O)[C@@H](NC(=O)[C@H](NC(=O)CCCC(C)C)C(C)C)[C@@H](C)O)C(C)C)C(C)C)[C@H](C)CC)[C@H](C)OC(=O)[C@H](C(C)C)NC1=O
DU-145 [1]
  IC50: 3390 nM
A549
  IC50: 3390 nM
HT-29
  IC50: 3390 nM
SK-MEL-28 [2]
  IC50: 3390 nM

## C/C=C1\NC(=O)[C@H](Cc2ccccc2)NC(=O)[C@@H](C(C)C)NC(=O)[C@@H]([C@H](C)CC)NC(=O)[C@H](NC(=O)[C@H](NC(=O)[C@H](CCCN)NC(=O)[C@H]2CCCN2C(=O)[C@H](NC(=O)[C@H](CCC2CCCCC2)NC(=O)[C@@H](NC(=O)[C@H](NC(=O)CCCC(C)C)C(C)C)[C@@H](C)O)C(C)C)[C@H](C)CC)[C@H](C)OC(=O)[C@H](C(C)C)NC1=O
DU-145 [1]
  GI50: 507 nM
  CC50: 709 nM
DU-145 [1]; read-out: GI50
  GI50: 350 nM
LNCaP
  GI50: 639 nM
  TGI: 909 nM
  CC50: 1290 nM
[5]
  TGI: 2940 nM
  GI50: 284 nM
  CC50: 3870 nM
[6]
  GI50: 380 nM
  CC50: 455 nM
[6]; read-out: GI50
  GI50: 377 nM
SK-BR-3
  TGI: 267 nM
  GI50: 234 nM
  CC50: 230 nM
SK-MEL-28 [3]
  GI50: 467 nM
  CC50: 626 nM
SK-MEL-28 [3]; read-out: GI50
  GI50: 329 nM
A549
  GI50: 233 nM
  LC50: 437 nM
A549; read-out: GI50
  GI50: 186 nM
K562
  CC50: 1850 nM
PANC-1
  GI50: 1040 nM
  TGI: 1380 nM
  CC50: 1700 nM
HT-29
  GI50: 235 nM
  TGI: 265 nM
  CC50: 0.299 µg/mL
LoVo [7]
  GI50: 240 nM
  TGI: 256 nM
  CC50: 273 nM
LoVo [8]
  GI50: 114 nM
  TGI: 153 nM
  CC50: 1000 nM
HeLa
  GI50: 394 nM
  TGI: 628 nM
  CC50: 829 nM
[9]
  GI50: 462 nM
  LC50 (concentration giving 50% net cell kill): 732 nM
  TGI: 672 nM

## C/C=C1\NC(=O)[C@H](Cc2ccccc2)NC(=O)[C@@H](C(C)C)NC(=O)[C@@H]([C@H](C)CC)NC(=O)[C@H](NC(=O)[C@H](NC(=O)[C@H](CCCN)NC(=O)[C@H]2CCCN2C(=O)[C@H](NC(=O)[C@@H](NC(=O)[C@@H](NC(=O)[C@H](NC(=O)CCCC(C)C)C(C)C)[C@@H](C)O)C(C)C)C(C)C)[C@H](C)CC)[C@H](C)OC(=O)[C@H](C(C)C)NC1=O [KAHALALIDE F]
DU-145 [1]
  TGI: 1720 nM
  CC50: 3720 nM
DU-145 [1]; read-out: GI50
  GI50: 931 nM
LNCaP
  GI50: 960 nM
  TGI: 1960 nM
  CC50: 4260 nM
[5]
  TGI: 1180 nM
  GI50: 493 nM
  CC50: 3220 nM
[6]
  TGI: 1300 nM
  CC50: 3280 nM
[6]; read-out: GI50
  GI50: 550 nM
SK-BR-3
  TGI: 810 nM
  GI50: 363 nM
  CC50: 1980 nM
SK-MEL-28 [3]
  TGI: 2260 nM
  CC50: 4500 nM
SK-MEL-28 [3]; read-out: GI50
  GI50: 1190 nM
A549
  LC50: 4520 nM
  TGI: 2200 nM
A549; read-out: GI50
  GI50: 1160 nM
K562
  GI50: 1930 nM
  TGI: 3320 nM
  CC50: 5280 nM
PANC-1
  GI50: 1770 nM
  TGI: 3330 nM
  CC50: 5070 nM
HT-29
  GI50: 432 nM
  TGI: 915 nM
  CC50: 2240 nM
LoVo [7]
  GI50: 334 nM
  TGI: 614 nM
  CC50: 1510 nM
LoVo [8]
  GI50: 299 nM
  TGI: 485 nM
  CC50: 1470 nM
HeLa
  GI50: 965 nM
  TGI: 1970 nM
  CC50: 4730 nM
[9]
  GI50: 975 nM
  LC50 (concentration giving 50% net cell kill): 4290 nM
  TGI: 2020 nM
